Data as given in ChEMBL document CHEMBL3244258, “Derivatives of tetrahydro-1,4-benzodiazepines as potential antihypertensive agents” (1977).

What was measured:
Rattus norvegicus [1] = assay: Antihypertensive activity in left kidney ligation and contralateral nephrectomy-induced hypertensive Sprague-Dawley rat model assessed as change in systolic blood pressure at 75 mg/kg, po administered via stomach tube; type: functional, Artery
Method in brief: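 Conscious female rats made hypertensive by figure-8 ligature of left kidney, contralateral nephrectomy 1 week later. Dosed orally by stomach tube. Systolic pressure measured at the tail with occluding and sensing cuffs and a pressure transducer, before dosing and 1.5 and 4 h after. Values are group means of 4 or 8 rats.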

Rattus norvegicus [2] = assay: Antihypertensive activity in pithed rat assessed as change in phenylephrine-induced systemic pressor response at 10 mg/kg, iv in presence of 4 mg/kg phenylephrine; type: functional
Method in brief: (§1)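 Ether-anesthetized, artificially respired rats pretreated with atropine 1 mg/kg and d-tubocurarine chloride 1 mg/kg. Carotid arterial pressure recorded; drugs given into the jugular vein. Pressor responses to iv phenylephrine measured before and after one or more iv doses of test compound. Reported as percent change in response.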

Rattus norvegicus [3] = assay: Antihypertensive activity in pithed rat assessed as change in sympathetic outflow activation-induced systemic pressor response at 20 mg/kg, iv at 10 Hz frequency; type: functional
Method in brief: (§2)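 Pithed-rat preparation under ether anesthesia with artificial respiration, pretreated with atropine 1 mg/kg and d-tubocurarine chloride 1 mg/kg. Sympathetic outflow activated electrically at 2.5, 5 or 10 Hz. Carotid pressure responses taken before and after one or more test doses given via jugular vein. Reported as percent change in pressor response.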

Rattus norvegicus [4] = assay: Antihypertensive activity in pithed rat assessed as change in phenylephrine-induced systemic pressor response at 10 mg/kg, iv in presence of 2 mg/kg phenylephrine; type: functional; method in brief: as §1
Rattus norvegicus [5] = assay: Antihypertensive activity in pithed rat assessed as change in sympathetic outflow activation-induced systemic pressor response at 10 mg/kg, iv at 2.5 Hz frequency; type: functional; method in brief: as §2
Rattus norvegicus [6] = assay: Antihypertensive activity in pithed rat assessed as change in phenylephrine-induced systemic pressor response at 20 mg/kg, iv in presence of 2 mg/kg phenylephrine; type: functional; method in brief: as §1
Rattus norvegicus [7] = assay: Antihypertensive activity in pithed rat assessed as change in sympathetic outflow activation-induced systemic pressor response at 20 mg/kg, iv at 5 Hz frequency; type: functional; method in brief: as §2
Rattus norvegicus [8] = assay: Antihypertensive activity in pithed rat assessed as change in phenylephrine-induced systemic pressor response at 20 mg/kg, iv in presence of 4 mg/kg phenylephrine; type: functional; method in brief: as §1
Rattus norvegicus [9] = assay: Antihypertensive activity in pithed rat assessed as change in sympathetic outflow activation-induced systemic pressor response at 10 mg/kg, iv at 10 Hz frequency; type: functional; method in brief: as §2
Rattus norvegicus [10] = assay: Antihypertensive activity in pithed rat assessed as change in sympathetic outflow activation-induced systemic pressor response at 20 mg/kg, iv at 2.5 Hz frequency; type: functional; method in brief: as §2
Rattus norvegicus [11] = assay: Antihypertensive activity in pithed rat assessed as change in sympathetic outflow activation-induced systemic pressor response at 10 mg/kg, iv at 5 Hz frequency; type: functional; method in brief: as §2
Rattus norvegicus [12] = assay: Antihypertensive activity in pithed rat assessed as change in phenylephrine-induced systemic pressor response at 30 mg/kg, iv in presence of 4 mg/kg phenylephrine; type: functional; method in brief: as §1
Rattus norvegicus [13] = assay: Antihypertensive activity in pithed rat assessed as change in sympathetic outflow activation-induced systemic pressor response at 30 mg/kg, iv at 2.5 Hz frequency; type: functional; method in brief: as §2
Rattus norvegicus [14] = assay: Antihypertensive activity in pithed rat assessed as change in sympathetic outflow activation-induced systemic pressor response at 30 mg/kg, iv at 5 Hz frequency; type: functional; method in brief: as §2
Rattus norvegicus [15] = assay: Antihypertensive activity in pithed rat assessed as change in phenylephrine-induced systemic pressor response at 30 mg/kg, iv in presence of 2 mg/kg phenylephrine; type: functional; method in brief: as §1
Rattus norvegicus [16] = assay: Antihypertensive activity in pithed rat assessed as change in sympathetic outflow activation-induced systemic pressor response at 30 mg/kg, iv at 10 Hz frequency; type: functional; method in brief: as §2
Rattus norvegicus [17] = assay: Antihypertensive activity in pithed rat assessed as change in phenylephrine-induced systemic pressor response at 5 mg/kg, iv in presence of 4 mg/kg phenylephrine; type: functional; method in brief: as §1
Rattus norvegicus [18] = assay: Antihypertensive activity in pithed rat assessed as change in sympathetic outflow activation-induced systemic pressor response at 15 mg/kg, iv at 2.5 Hz frequency; type: functional; method in brief: as §2
Rattus norvegicus [19] = assay: Antihypertensive activity in pithed rat assessed as change in sympathetic outflow activation-induced systemic pressor response at 5 mg/kg, iv at 10 Hz frequency; type: functional; method in brief: as §2
Rattus norvegicus [20] = assay: Antihypertensive activity in pithed rat assessed as change in sympathetic outflow activation-induced systemic pressor response at 15 mg/kg, iv at 5 Hz frequency; type: functional; method in brief: as §2
Rattus norvegicus [21] = assay: Antihypertensive activity in pithed rat assessed as change in sympathetic outflow activation-induced systemic pressor response at 5 mg/kg, iv at 2.5 Hz frequency; type: functional; method in brief: as §2
Rattus norvegicus [22] = assay: Antihypertensive activity in pithed rat assessed as change in phenylephrine-induced systemic pressor response at 5 mg/kg, iv in presence of 2 mg/kg phenylephrine; type: functional; method in brief: as §1
Rattus norvegicus [23] = assay: Antihypertensive activity in pithed rat assessed as change in phenylephrine-induced systemic pressor response at 15 mg/kg, iv in presence of 2 mg/kg phenylephrine; type: functional; method in brief: as §1
Rattus norvegicus [24] = assay: Antihypertensive activity in pithed rat assessed as change in sympathetic outflow activation-induced systemic pressor response at 15 mg/kg, iv at 10 Hz frequency; type: functional; method in brief: as §2
Rattus norvegicus [25] = assay: Antihypertensive activity in pithed rat assessed as change in phenylephrine-induced systemic pressor response at 15 mg/kg, iv in presence of 4 mg/kg phenylephrine; type: functional; method in brief: as §1
Rattus norvegicus [26] = assay: Antihypertensive activity in pithed rat assessed as change in sympathetic outflow activation-induced systemic pressor response at 5 mg/kg, iv at 5 Hz frequency; type: functional; method in brief: as §2
Rattus norvegicus [27] = assay: Antihypertensive activity in pithed rat assessed as change in sympathetic outflow activation-induced systemic pressor response at 40 mg/kg, iv at 2.5 Hz frequency; type: functional; method in brief: as §2
Rattus norvegicus [28] = assay: Antihypertensive activity in pithed rat assessed as change in phenylephrine-induced systemic pressor response at 40 mg/kg, iv in presence of 2 mg/kg phenylephrine; type: functional; method in brief: as §1
Rattus norvegicus [29] = assay: Antihypertensive activity in pithed rat assessed as change in sympathetic outflow activation-induced systemic pressor response at 40 mg/kg, iv at 5 Hz frequency; type: functional; method in brief: as §2
Rattus norvegicus [30] = assay: Antihypertensive activity in pithed rat assessed as change in phenylephrine-induced systemic pressor response at 40 mg/kg, iv in presence of 4 mg/kg phenylephrine; type: functional; method in brief: as §1
Rattus norvegicus [31] = assay: Antihypertensive activity in pithed rat assessed as change in sympathetic outflow activation-induced systemic pressor response at 40 mg/kg, iv at 10 Hz frequency; type: functional; method in brief: as §2
Rattus norvegicus [32] = assay: Antihypertensive activity in pithed rat assessed as change in phenylephrine-induced systemic pressor response at 1 mg/kg, iv in presence of 4 mg/kg phenylephrine; type: functional; method in brief: as §1
Rattus norvegicus [33] = assay: Antihypertensive activity in pithed rat assessed as change in sympathetic outflow activation-induced systemic pressor response at 1 mg/kg, iv at 5 Hz frequency; type: functional; method in brief: as §2
Rattus norvegicus [34] = assay: Antihypertensive activity in pithed rat assessed as change in sympathetic outflow activation-induced systemic pressor response at 1 mg/kg, iv at 10 Hz frequency; type: functional; method in brief: as §2
Rattus norvegicus [35] = assay: Antihypertensive activity in pithed rat assessed as change in sympathetic outflow activation-induced systemic pressor response at 1 mg/kg, iv at 2.5 Hz frequency; type: functional; method in brief: as §2
Rattus norvegicus [36] = assay: Antihypertensive activity in pithed rat assessed as change in phenylephrine-induced systemic pressor response at 1 mg/kg, iv in presence of 2 mg/kg phenylephrine; type: functional; method in brief: as §1

N=C(N)N1CCNc2ccc(Cl)cc2C1.O=[N+]([O-])O
Activity (Rattus norvegicus [1]): -34 mmHg

CN1CCN(C(=N)N)Cc2ccccc21.O=[N+]([O-])O
Activity (Rattus norvegicus [2]): -5% | Activity (Rattus norvegicus [3]): -82% | Activity (Rattus norvegicus [4]): -14% | Activity (Rattus norvegicus [5]): -73% | Activity (Rattus norvegicus [6]): -26% | Activity (Rattus norvegicus [7]): -83% | Activity (Rattus norvegicus [8]): -20% | Activity (Rattus norvegicus [1]): -60 mmHg | Activity (Rattus norvegicus [9]): -57% | Activity (Rattus norvegicus [10]): -83% | Activity (Rattus norvegicus [11]): -67%

N=C(N)N1CCN2CCc3cccc(c32)C1.O=[N+]([O-])O
Activity (Rattus norvegicus [1]): -12 mmHg

N=C(N)N1CCn2c3c(c4cccc(c42)C1)CCCC3.O=[N+]([O-])O
Activity (Rattus norvegicus [1]): -8 mmHg

C[N+]1(C)CCNc2ccccc2C1.[I-]
Activity (Rattus norvegicus [12]): 74% | Activity (Rattus norvegicus [13]): -38% | Activity (Rattus norvegicus [14]): -34% | Activity (Rattus norvegicus [2]): 39% | Activity (Rattus norvegicus [15]): 44% | Activity (Rattus norvegicus [4]): 23% | Activity (Rattus norvegicus [5]): 10% | Activity (Rattus norvegicus [16]): -35% | Activity (Rattus norvegicus [1]): -46 mmHg | Activity (Rattus norvegicus [9]): 1% | Activity (Rattus norvegicus [11]): 9%

CN1CC[N+](C)(C)Cc2ccccc21.[I-]
Activity (Rattus norvegicus [1]): -51 mmHg

CC1CNc2ccccc2C[N+]1(C)C.[I-] (centres undefined)
Activity (Rattus norvegicus [1]): -4 mmHg

CCN1CC[N+](C)(CC)Cc2ccccc21.[I-] (centres undefined)
Activity (Rattus norvegicus [1]): -21 mmHg

C[N+]1(C)CCNc2ccc(Cl)cc2C1.[I-]
Activity (Rattus norvegicus [1]): -4 mmHg

COc1cc2c(cc1OC)NCC[N+](C)(C)C2.[I-]
Activity (Rattus norvegicus [1]): 2 mmHg

C[N+]1(C)CCN2CCc3cccc(c32)C1.[I-]
Activity (Rattus norvegicus [17]): 18% | Activity (Rattus norvegicus [18]): -93% | Activity (Rattus norvegicus [19]): -47% | Activity (Rattus norvegicus [20]): -87% | Activity (Rattus norvegicus [21]): -42% | Activity (Rattus norvegicus [22]): 68% | Activity (Rattus norvegicus [23]): 87% | Activity (Rattus norvegicus [1]): -48 mmHg | Activity (Rattus norvegicus [24]): -91% | Activity (Rattus norvegicus [25]): 12% | Activity (Rattus norvegicus [26]): -40%

C[N+]1(C)CCn2c3c(c4cccc(c42)C1)CCCC3.[I-]
Activity (Rattus norvegicus [1]): 3 mmHg

N/C(CN1CCNc2ccccc2C1)=N\O
Activity (Rattus norvegicus [1]): -12 mmHg

N=C(N)N1CCNc2ccccc2C1.O=[N+]([O-])O
Activity (Rattus norvegicus [27]): -82% | Activity (Rattus norvegicus [3]): -58% | Activity (Rattus norvegicus [6]): 8% | Activity (Rattus norvegicus [28]): 3% | Activity (Rattus norvegicus [7]): -50% | Activity (Rattus norvegicus [29]): -100% | Activity (Rattus norvegicus [30]): 10% | Activity (Rattus norvegicus [8]): 5% | Activity (Rattus norvegicus [1]): -55 mmHg | Activity (Rattus norvegicus [31]): -86% | Activity (Rattus norvegicus [10]): -39%

N=C(N)NCCN1CCCCCCC1 [GUANETHIDINE]
Activity (Rattus norvegicus [17]): 105% | Activity (Rattus norvegicus [19]): -94% | Activity (Rattus norvegicus [21]): -100% | Activity (Rattus norvegicus [32]): 57% | Activity (Rattus norvegicus [22]): 160% | Activity (Rattus norvegicus [33]): -72% | Activity (Rattus norvegicus [34]): -65% | Activity (Rattus norvegicus [35]): -85% | Activity (Rattus norvegicus [36]): 64% | Activity (Rattus norvegicus [26]): -100%
